These results are taken from ChEMBL document CHEMBL1155496, “Discovery of pyrazolyl propionyl cyclohexenamide derivatives as full agonists for the high affinity niacin receptor GPR109A” (Bioorg Med Chem Lett, 2010).

Structures are written as SMILES.

The target of one series is T1, Cytochrome P450 2C8 (Homo sapiens, UniProt P10632).
T1 sequence (P10632 whole entry): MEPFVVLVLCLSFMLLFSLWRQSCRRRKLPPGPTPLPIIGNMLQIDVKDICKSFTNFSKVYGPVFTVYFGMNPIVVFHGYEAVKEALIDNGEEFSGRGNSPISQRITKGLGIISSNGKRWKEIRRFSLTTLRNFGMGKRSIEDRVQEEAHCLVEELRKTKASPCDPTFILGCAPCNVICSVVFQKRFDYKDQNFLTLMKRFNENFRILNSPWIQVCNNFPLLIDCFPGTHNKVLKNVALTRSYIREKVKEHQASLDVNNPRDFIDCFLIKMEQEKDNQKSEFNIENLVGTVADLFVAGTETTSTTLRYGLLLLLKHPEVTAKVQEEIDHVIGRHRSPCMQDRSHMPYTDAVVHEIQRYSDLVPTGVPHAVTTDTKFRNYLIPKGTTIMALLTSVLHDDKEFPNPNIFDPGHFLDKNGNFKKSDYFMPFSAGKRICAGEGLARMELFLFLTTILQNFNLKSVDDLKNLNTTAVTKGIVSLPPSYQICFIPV
Put plainly: Inhibition of CYP2C8 in human liver microsomes. It is filed as ADME, Microsome. In short, it runs like this: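 Human liver microsomes with taxol as substrate and montelukast as positive control. IC50 determined.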

The target of a further series is Cytochrome P450 2C9 (Homo sapiens, UniProt P11712). Put plainly: Inhibition of CYP2C9 in human liver microsomes. It is filed as ADME, Microsome. Background: Liver microsomes are a subcellular fraction often used to study metabolism.
Sequence of Cytochrome P450 2C9 (P11712 whole entry): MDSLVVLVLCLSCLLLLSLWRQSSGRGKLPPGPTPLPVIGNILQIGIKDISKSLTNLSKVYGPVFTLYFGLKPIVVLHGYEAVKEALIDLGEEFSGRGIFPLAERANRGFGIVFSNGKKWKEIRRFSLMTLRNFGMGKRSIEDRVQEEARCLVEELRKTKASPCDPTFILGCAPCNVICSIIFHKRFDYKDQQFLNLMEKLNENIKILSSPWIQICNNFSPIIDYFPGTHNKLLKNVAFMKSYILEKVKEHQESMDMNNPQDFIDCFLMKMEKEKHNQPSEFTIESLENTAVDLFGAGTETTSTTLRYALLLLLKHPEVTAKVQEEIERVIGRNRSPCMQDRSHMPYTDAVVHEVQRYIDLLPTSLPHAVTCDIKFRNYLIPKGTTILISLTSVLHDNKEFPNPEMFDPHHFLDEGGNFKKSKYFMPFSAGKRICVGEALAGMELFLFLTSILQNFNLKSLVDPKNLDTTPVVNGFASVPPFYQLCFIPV
Series [1] is described as follows: Bioavailability in rat at 1 mg/kg, iv and 2 mg/kg, po. Type of series: ADME, organism-based. The conditions noted are these: in vivo. In outline:
(§1)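 Formulated at 0.2 mg/mL in ethanol/PEG/water (10:40:50). Dosed 1 mg/kg IV and 2 mg/kg PO, n = 3 per route. Blood was protein-precipitated with acetonitrile and drug concentration measured by LC/MS/MS.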

Series [2] is described as follows: Volume of distribution at steady state in rat at 1 mg/kg, iv and 2 mg/kg, po. It is filed as ADME, organism-based. The conditions noted are these: in vivo, read-out: Vdss. In short, it runs like this:
as §1

Series [3] is described as follows: Cmax in rat at 1 mg/kg, iv and 2 mg/kg, po. It is filed as ADME, organism-based. To be noted: in vivo. In outline: as §1
The nature of series [4]: Half life in rat at 1 mg/kg, iv and 2 mg/kg, po. It is filed as ADME, organism-based. The conditions noted are these: in vivo. In outline:
as §1

Series [5] in a line: Clearance in rat at 1 mg/kg, iv and 2 mg/kg, po. It is filed as ADME, organism-based. The conditions noted are these: in vivo. In outline:
as §1

For series [6], the target named is Hydroxycarboxylic acid receptor 2 (Homo sapiens) (UniProt Q8TDS4). Put plainly: Serum shift in 3H-niacin binding to GPR109A receptor with 4% human serum.
Sequence of Hydroxycarboxylic acid receptor 2 (Homo sapiens) (Q8TDS4 whole entry): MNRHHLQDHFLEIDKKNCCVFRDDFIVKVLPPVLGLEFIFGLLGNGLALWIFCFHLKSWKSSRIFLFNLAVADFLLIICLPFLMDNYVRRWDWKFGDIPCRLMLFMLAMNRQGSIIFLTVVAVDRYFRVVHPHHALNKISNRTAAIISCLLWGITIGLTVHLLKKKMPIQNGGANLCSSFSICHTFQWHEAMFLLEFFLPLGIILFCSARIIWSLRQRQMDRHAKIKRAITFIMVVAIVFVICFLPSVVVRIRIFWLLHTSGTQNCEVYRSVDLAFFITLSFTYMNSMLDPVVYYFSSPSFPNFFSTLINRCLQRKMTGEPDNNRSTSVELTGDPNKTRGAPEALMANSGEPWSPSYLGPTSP
Another series has as its system Adipocyte. As to the kind of experiment: Inhibition of lipolysis in human adipocytes assessed as free glycerol level. It is filed as functional, cell-based. In outline:
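Lipolysis in human adipocytes; free glycerol release measured and used to calculate IC50.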

Series [7] in a line: Bioavailability in mouse at 1 mg/kg, iv and 2 mg/kg, po. Type of series: ADME, organism-based. To be noted: in vivo. In outline:
as §1

The nature of series [8]: Volume of distribution at steady state in mouse at 1 mg/kg, iv and 2 mg/kg, po. It is filed as ADME, organism-based. To be noted: in vivo, read-out: Vdss. In short, it runs like this:
as §1

Series [9] can be described thus: Cmax in mouse at 1 mg/kg, iv and 2 mg/kg, po. Type of series: ADME, organism-based. The conditions noted are these: in vivo. In outline: as §1
The nature of series [10]: Half life in mouse at 1 mg/kg, iv and 2 mg/kg, po. Type of series: ADME, organism-based. To be noted: in vivo. In short, it runs like this:
as §1

Series [11] is described as follows: Clearance in mouse at 1 mg/kg, iv and 2 mg/kg, po. To be noted: in vivo. It is filed as ADME, organism-based. In short, it runs like this:
as §1

Turning to `CC(Cc1ccn(-c2ccc(O)cn2)n1)C(=O)NC1=C(C(=O)O)CC(c2cc(F)cc(F)c2)CC1` (stereo unspecified), the IC50 stood at 7.7 µM against Cytochrome P450 2C8 and 23 µM at Cytochrome P450 2C9. The bioavailability in series [1] was 39%. Also, the Vd in series [2] was determined as 0.53 L/kg. In [3], this compound displayed a peak concentration (Cmax) of 1580 nM. In series [4], the half-life is 5.5 h. Further, in series [5], the clearance is 8.6 mL/min/kg. Further, in series [6], the serum shift amounted to 100.
With `CC(Cc1ccn(-c2ccc(O)cn2)n1)C(=O)NC1=C(C(=O)O)CC[C@@H](C)C1` (stereo partly specified), in [6], the serum shift was 290.
On the same count and under the same terms, in the case of `O=C(CCc1ccn(-c2ccc(O)cn2)n1)Nc1ccccc1C(=O)O` it was 170.
`O=C(O)c1cccnc1` [NIACIN]: in the series with Adipocyte, the IC50 came to 0.08 µM.
As to `O=C(CCc1cnn(-c2ccc(O)cc2)c1)Nc1ccccc1C(=O)O`, in series [7], the bioavailability turned out to be 21%. The Vd in [8] was found to be 3.56 L/kg. Moreover, in series [9], the Cmax was 480 nM. Further, the half-life in series [10] was 3.5 h. Further, in [11], the clearance was determined as 17 mL/min/kg. Besides, the serum shift in series [6] was 70.
As to `CC(Cc1ccn(-c2ccc(O)cn2)n1)C(=O)Nc1ccccc1C(=O)O` (stereo unspecified), in series [6], the serum shift is 200.
`Cc1c(CC(C)C(=O)Nc2ccccc2C(=O)O)cnn1-c1ccc(O)cc1` (stereo unspecified): the 50% inhibitory concentration (IC50) with Adipocyte is 0.06 µM; on Cytochrome P450 2C8, 34 µM; on Cytochrome P450 2C9, 22 µM. Moreover, the serum shift in series [6] worked out at 60.
In the case of `CC(Cc1ccn(-c2ccc(O)cn2)n1)C(=O)NC1=C(C(=O)O)CCC(c2cc(F)c(F)c(F)c2)C1` (stereo unspecified), the serum shift in [6] turned out to be 30.
With `O=C(CCc1cnn(-c2ccc(O)cn2)c1)NC1=C(C(=O)O)CCCC1`, on Cytochrome P450 2C9, the concentration for half-maximal inhibition (IC50) was greater than 50 µM. This compound also displayed a bioavailability in series [7] of 46%. Besides, the Vd in [8] was 0.4 L/kg. The compound also showed a maximum concentration (Cmax) in series [9] of 11500 nM. Further, the half-life in [10] is 3.3 h. In [11], the clearance was 1.2 mL/min/kg. The serum shift in series [6] came out at 240.
On to `CCCC1CCC(C(=O)O)=C(NC(=O)C(C)Cc2ccn(-c3ccc(O)cn3)n2)C1` (stereo unspecified), for which the serum shift in series [6] came out at 110.
In series [7], `O=C(CCc1ccc(-c2ccc(O)cc2Cl)cc1)Nc1ccccc1C(=O)O` gave a bioavailability of 4.6%. This compound returned a Cmax in series [9] of 930 nM. Also, in [6], the serum shift was greater than 5000.
Turning to `O=C(CCc1ccn(-c2ccccc2)n1)Nc1ccccc1C(=O)O`, the IC50 on Cytochrome P450 2C8 came to 2.7 µM; at Cytochrome P450 2C9 it was 2.5 µM.
Take `CC(Cc1ccn(-c2ccc(O)cn2)n1)C(=O)NC1=C(C(=O)O)CCC(c2cccc(F)c2F)C1` (stereo unspecified): in [1], the bioavailability was determined as 4.5%. The Vd in [2] is 0.36 L/kg. Further, in series [3], the peak concentration (Cmax) turned out to be 30 nM. In series [4], this compound gave a half-life of 0.74 h. For the same compound, the clearance in series [5] stood at 28 mL/min/kg. Moreover, the serum shift in series [6] is 30.
At Cytochrome P450 2C9, `O=C(CCc1cnn(-c2ccccc2)c1)Nc1ccccc1C(=O)O` registered a concentration for half-maximal inhibition (IC50) of 15 µM. Besides, the serum shift in series [6] amounted to 40.
As for `CC(Cc1ccn(-c2ccc(O)cn2)n1)C(=O)NC1=C(C(=O)O)CCC(c2cccc(F)c2)C1` (stereo unspecified), in [6], the serum shift is 40.
Same read-out and setting: the same measure for `CC(Cc1ccn(-c2ccc(O)cn2)n1)C(=O)NC1=C(C(=O)O)CCCC1` (stereo unspecified): 900.
Turning to `Cc1c(CC(C)C(=O)NC2=C(C(=O)O)CCCC2)cnn1-c1ccc(O)cc1` (stereo unspecified), the figures for the half-inhibitory concentration (IC50) in the series with Adipocyte, on Cytochrome P450 2C8 and against Cytochrome P450 2C9 were 0.07 µM, greater than 100 µM and greater than 100 µM, respectively. This compound also displayed a bioavailability in [7] of 52%. In addition, the Vd in [8] was 0.68 L/kg. The concentration in series [9] peaked (Cmax) at 4780 nM. Moreover, the half-life in series [10] was 4.8 h. The clearance in [11] turned out to be 3.5 mL/min/kg. In series [6], the serum shift stood at 50.
Regarding `O=C(CCc1ccn(-c2ccc(O)cn2)n1)NC1=C(C(=O)O)CCCC1`, the serum shift in series [6] turned out to be 1000.

As usually defined, the IC50 is the midpoint of a concentration-inhibition curve. Broadly, the bioavailability is the share of a dose that reaches the circulation, judged against a reference dose that is usually intravenous. A high value points to good availability. Broadly, the Cmax is the maximum level reached in the sampled fluid or tissue. What is called half-life is the time needed for the level to fall by half in the phase considered.
